In the test the target is wild type XIAP‐BIR1 (Homo sapiens, UniProt P98170). The test is described as follows: MicroScale Thermophoresis. The class given is binding. The essentials: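 Human XIAP-BIR1 domain (wild type, or R62S, D71A, R82S or V86E point mutant made by site-directed mutagenesis), expressed from pET28b and purified. Lysines were covalently dye-labelled, and protein was held at 100 nM. Test compound was added as a two-fold series, final 30 nM–1.0 mM or 300 nM–10 mM. Assay at 24 °C in 50 mM Tris-HCl pH 8, 200 mM NaCl, 10 % glycerol, 10 mM DTT, 0.05 % Tween20, with 20 % LED and medium MST power. Kd was fitted from unbound/bound response values.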
A general note: Microscale thermophoresis detects binding through changes in fluorescence in a small temperature gradient.

Each structure is given as a SMILES string.

One may read the Kd as the free concentration of one partner at which half of the binding sites on the other are occupied at equilibrium, for simple one-to-one binding. The low end stands for tighter binding, the high end for weaker binding.

Sequence of wild type XIAP‐BIR1 (P98170 10-99 limits assumed): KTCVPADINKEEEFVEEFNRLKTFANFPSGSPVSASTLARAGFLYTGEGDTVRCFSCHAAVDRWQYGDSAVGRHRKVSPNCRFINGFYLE

`Cc1ccc(C(=O)Nc2ccc(S(=O)(=O)O)c3cc(S(=O)(=O)O)cc(S(=O)(=O)O)c23)cc1NC(=O)c1cccc(NC(=O)Nc2cccc(C(=O)Nc3cc(C(=O)Nc4ccc(S(=O)(=O)O)c5cc(S(=O)(=O)O)cc(S(=O)(=O)O)c45)ccc3C)c2)c1` [Suramin] yielded a Kd of 612 ± 109 µM.

(Values after PMC6460348 (ChemistryOpen, 2019).)
